Common to all, as to format: cell-based
Assay [1] concerns the target T1, Nuclear receptor ROR-beta (Homo sapiens) (UniProt Q92753).
T1 sequence (whole entry): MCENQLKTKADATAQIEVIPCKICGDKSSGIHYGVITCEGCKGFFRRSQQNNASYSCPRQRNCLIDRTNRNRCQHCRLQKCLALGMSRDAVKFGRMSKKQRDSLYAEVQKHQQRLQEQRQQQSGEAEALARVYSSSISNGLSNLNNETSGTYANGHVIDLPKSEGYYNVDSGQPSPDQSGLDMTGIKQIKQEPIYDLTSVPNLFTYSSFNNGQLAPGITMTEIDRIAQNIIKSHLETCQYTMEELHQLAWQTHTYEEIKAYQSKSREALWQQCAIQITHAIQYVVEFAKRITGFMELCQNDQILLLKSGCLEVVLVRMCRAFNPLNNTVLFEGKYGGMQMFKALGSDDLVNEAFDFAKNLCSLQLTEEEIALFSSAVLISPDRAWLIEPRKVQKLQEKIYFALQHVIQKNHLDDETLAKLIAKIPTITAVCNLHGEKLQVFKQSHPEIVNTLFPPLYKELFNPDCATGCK
Kind of assay: Inverse agonist activity at human ROR-beta1 transfected in HEK293 cells at 10 uM after 16 hrs by luciferase reporter gene assay relative to control. Put shortly: (§1)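 HEK293 cells grown in DMEM with 5% FBS plus penicillin/streptomycin, 37 °C, 5% CO2, seeded at 20% confluence 24 h before transfection. Calcium phosphate cotransfection per well: 150 ng receptor expression plasmid, 500 ng luciferase reporter, 10 ng β-galactosidase vector. After 8 h, compound at 10 µM or DMSO for 16 h. Luciferase normalized to β-galactosidase, inhibition expressed as percent of control, transfections in triplicate.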

Assay [2] concerns the target T2, Nuclear receptor ROR-gamma (Homo sapiens) (UniProt P51449).
T2 sequence (whole entry): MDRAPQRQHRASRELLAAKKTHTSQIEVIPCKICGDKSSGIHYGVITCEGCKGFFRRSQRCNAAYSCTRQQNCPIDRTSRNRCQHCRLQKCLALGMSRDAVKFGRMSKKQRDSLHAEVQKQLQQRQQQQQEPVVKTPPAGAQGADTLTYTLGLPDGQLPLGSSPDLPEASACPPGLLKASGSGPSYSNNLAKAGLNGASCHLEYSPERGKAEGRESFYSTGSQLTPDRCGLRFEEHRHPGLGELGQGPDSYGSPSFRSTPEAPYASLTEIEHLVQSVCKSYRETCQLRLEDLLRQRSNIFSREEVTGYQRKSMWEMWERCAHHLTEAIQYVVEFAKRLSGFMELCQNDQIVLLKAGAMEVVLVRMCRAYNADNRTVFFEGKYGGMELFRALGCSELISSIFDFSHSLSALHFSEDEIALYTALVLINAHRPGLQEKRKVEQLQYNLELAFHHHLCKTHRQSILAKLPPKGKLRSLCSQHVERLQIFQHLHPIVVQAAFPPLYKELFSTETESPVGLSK
The experiment in a line: Inverse agonist activity at human ROR-gamma1 transfected in HEK293 cells at 10 uM after 16 hrs by luciferase reporter gene assay relative to control. Put shortly:
as §1

The target of assay [3] is T3, Nuclear receptor ROR-alpha (Homo sapiens, UniProt P35398).
T3 sequence (P35398 whole entry): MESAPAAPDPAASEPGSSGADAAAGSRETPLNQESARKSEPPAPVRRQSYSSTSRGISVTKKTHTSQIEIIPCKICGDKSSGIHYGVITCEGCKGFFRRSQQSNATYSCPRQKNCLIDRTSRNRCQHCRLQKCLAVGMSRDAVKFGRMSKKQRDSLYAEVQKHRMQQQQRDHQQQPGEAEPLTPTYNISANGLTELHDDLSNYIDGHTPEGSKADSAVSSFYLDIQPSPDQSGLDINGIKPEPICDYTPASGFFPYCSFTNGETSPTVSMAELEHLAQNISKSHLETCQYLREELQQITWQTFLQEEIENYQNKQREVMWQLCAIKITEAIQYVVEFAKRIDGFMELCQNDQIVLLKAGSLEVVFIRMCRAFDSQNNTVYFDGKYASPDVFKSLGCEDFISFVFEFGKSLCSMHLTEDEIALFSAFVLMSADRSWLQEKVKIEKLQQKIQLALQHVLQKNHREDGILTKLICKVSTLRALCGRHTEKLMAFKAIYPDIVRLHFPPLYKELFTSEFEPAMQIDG
Kind of assay: Inverse agonist activity at human ROR-alpha1 transfected in HEK293 cells after 16 hrs by luciferase reporter gene assay.

Assay [4] concerns the target T4, Nuclear receptor ROR-beta (Homo sapiens, UniProt Q92753).
T4 sequence (Q92753 whole entry): T1 sequence (whole entry)
Kind of assay: Inverse agonist activity at human ROR-beta1 transfected in HEK293 cells after 16 hrs by luciferase reporter gene assay.

Assay [5] concerns the target T5, Nuclear receptor ROR-gamma (Homo sapiens, UniProt P51449).
T5 sequence (P51449 whole entry): T2 sequence (whole entry)
Kind of assay: Inverse agonist activity at human ROR-gamma1 transfected in HEK293 cells after 16 hrs by luciferase reporter gene assay.

pIC50: −log10 of the molar value. A value given as a limit tells only on which side of the number the result lay.

In assay [1], `C[Si]1(C)c2ccccc2-c2cc(C(O)(C(F)(F)F)C(F)(F)F)ccc21` displayed an inhibition of 40%.
In the case of `CCCC[Si]1(CCCC)c2ccccc2-c2cc(C(C)=O)ccc21`, the inhibition in assay [1] and in assay [2] was less than 5% throughout.
For `CCCCn1c(=O)c2ccccc2c2cc(CC)ccc21`, the inhibition in assay [1] came to 29%; in assay [2], 37%.
As for `CCCC[Si]1(CCCC)c2ccccc2-c2cc(C(C)O)ccc21` (stereo unspecified), the inhibition in assay [1] and in assay [2] was less than 5% each time.
Consider `CCCC[Si]1(CCCC)c2ccccc2-c2cc(CC)ccc21`, for which the results for the inhibition in assay [1] and in assay [2] were less than 5% and 18%, respectively.
With `CCCCn1c(=O)c2ccccc2c2cc(C(O)(C(F)(F)F)C(F)(F)F)ccc21`, the pIC50 in assay [3] was 5.14; in assay [4] it was 5.24; in assay [5], 5.33.
As to `CCCC[Si]1(CCCC)c2ccccc2-c2ccccc21`, the inhibition in assay [1] was less than 5%; in assay [2], 13%.
In assay [1], `CC[Si]1(CC)c2ccccc2-c2cc(C(O)(C(F)(F)F)C(F)(F)F)ccc21` yielded an inhibition of 28%. Also, the pIC50 in assay [5] was 5.38.

Source of the values: ChEMBL document CHEMBL3585299, “Design and synthesis of novel ROR inverse agonists with a dibenzosilole scaffold as a hydrophobic core structure” (Bioorg Med Chem, 2015).
